The full list was thinned out, with hits kept by preference.
ALR H2O2 inh = human ALR oxidase inhibition via reduced H2O2. P55789. purified ALR, DTT oxidation, H2O2 HRP-luminol luminescence. inhibition, % (concentration not given with the values). hit rate 3.8% among 290,000;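 active = mean replicate inhibition above about 79%, with every replicate also reaching it, limit read from the data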
Target sequence (P55789 whole entry, looked up): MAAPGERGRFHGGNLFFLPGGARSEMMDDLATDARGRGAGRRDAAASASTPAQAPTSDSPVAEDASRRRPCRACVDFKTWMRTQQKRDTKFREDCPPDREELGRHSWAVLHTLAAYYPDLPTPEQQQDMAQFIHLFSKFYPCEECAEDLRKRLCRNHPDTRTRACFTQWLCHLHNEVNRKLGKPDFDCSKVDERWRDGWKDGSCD
T cell HTS = modulates CD8 T cell binding to vesicles; 2C CD8+ T cell-vesicle binding, flow cytometry; stronger effect = lower value; response (vesicle binding), % at 7 µM; hit rate 0.068% among 330,000;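 active = response, share of CD8 T cells binding vesicles, and their 90th percentile fluorescence all below set limits, cut at about 80% in these data, passing the limit was not always enough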;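 note: values below 100% mean blocked vesicle binding to the CD8+ T cells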
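Benchmarks: naked versus QL9-loaded vesicles / Assay system: purified 2C TCR transgenic mouse naive CD8+ T cells / Technique: high-throughput flow cytometry with anti-B7-1 and anti-CD8 staining / Timing: Cell–vesicle co-incubation 1.5 h at 37 °C, staining 20 min on ice / Read-out: percent CD8+ FL2 mean versus row control / Probe or stimulus: QL9-loaded Drosophila micro-vesicles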
N-glyco inh = N-linked glycosylation inhibition. D54 ERlucT glycosylation luciferase reporter, 24 h; percent of 100 nM tunicamycin response. reporter increase, % at 12.5 µM. hit rate 0.23% among 360,000. AID 588692;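 active = mean luciferase reporter signal, scaled so untreated is 0 and the glycosylation-blocking control 100, at or above a set limit in every replicate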;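 note: luciferase carries N-glycosylation sites so blocking glycosylation raises the light; 0% = median of neutral control wells and 100% = median of 100 nM tunicamycin wells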
* = called active by the depositor; ? = inconclusive; / = not tested or not shown.

SMILES	ALR H2O2 inh	T cell HTS	N-glyco inh
O=C(c1cccc(S(=O)(=O)N2CCc3ccccc32)c1)N1CCCC(C(F)(F)F)C1 (stereo not drawn)	-0.3	297.5	-0.5
Cc1[nH]oc(=O)c1N=Nc1ccccc1	2.9	320.6	6.0
O=C(O)c1cccc2c3c([nH]c12)CCCC3	86.6*	263.2	1.8
CC(C)(C)c1ccc(NC(=O)C2=CC=CN3CCS(=O)(=O)N=C23)cc1	2.2	418.9	-3.7
CCN=C1SC(CC(N)=O)C(=O)N1CC (stereo not drawn)	-15.8	178.3	0.6
O=C(CCC(=O)OCC(=O)c1cccc([N+](=O)[O-])c1)NC1CCCCC1	-6.1	238.1	2.3
CCOc1cc(/C=C2/C(=O)NN(c3cccc(Cl)c3)C2=O)ccc1O	98.2*	272.0	3.9
O=C(/C=C/c1cccc(O)c1)c1cccnc1	1.9	258.2	8.0
Cc1ccc2[nH]cc(CCNC(=O)c3ccco3)c2c1	57.2	124.6	1.1
C[C@H](CO)N1C[C@H](C)[C@@H](CN(C)C(=O)CC2CC2)Oc2cc(Br)ccc2S1(=O)=O	/	/	0.3
O=C(COC(=O)C1CC2C=CC1C2)NCc1ccco1 (stereo not drawn)	/	193.9	1.0
Oc1ccc(/C=N/NC(=S)NCc2ccco2)cc1	98.6*	488.3	-0.5
COc1cc(/C=N/NC(=S)NCc2ccco2)cc(OC)c1OC	11.3	313.3	2.6
Cc1nc2ccc(Cc3ccc4nc(C)[nH]c4c3)cc2[nH]1	-12.6	144.9	-0.7
N#CC1=C(N)SC(N)=C(C#N)C1c1ccc(C(F)(F)F)cc1	68.5	160.0	/
COc1cc(Sc2ccc(C)cc2)c(OC)cc1N	98.4*	928.7	-0.8
COc1ccccc1CN1[C@@H](CC(=O)O)c2cc(F)ccc2S1(=O)=O	26.2	208.8	-0.1
COc1ccc(N2CCN(C(=O)CN(CCc3ccccc3)S(C)(=O)=O)CC2)cc1	87.8*	573.2	-1.9
COc1cc(/C=C2/C(=O)NN(c3cccc(C)c3)C2=O)cc([N+](=O)[O-])c1O	/	342.3	-0.6
COc1ccc2c(C(=O)c3ccc(Cl)cc3)n(CCCC(N)=O)[n+]([O-])c2c1	-14.6	482.4	0.8
Cc1ccc(C)c(NC(=S)N2CCC(NC(=O)c3ccccc3)CC2)c1	-0.4	204.6	0.5
CCOC(=O)CSc1nc(COc2ccccc2)nc2ccccc12	8.2	47.2*	-0.6
Cc1c(O)ccc2c(CN(C)Cc3ccccc3)cc(=O)oc12	85.8*	392.8	-8.6
Nc1nc2c(nc(SCc3ccccc3Br)n2C2OC(CO)C(O)C2O)c(=O)[nH]1 (stereo not drawn)	86.4*	190.5	0.1
CC(C)C[C@H](N)c1nnc(SCC(=O)Nc2ccc(Br)cc2)o1	99.0*	224.3	0.6
SMILES	ALR H2O2 inh	T cell HTS	N-glyco inh
CCn1c(-c2cccs2)nc2ccccc21	6.7	296.1	0.7
O=CN/C=C/c1cccc(O)c1	/	/	0.4
CCOC(=O)c1c(-n2c(C)cc(C=O)c2C)sc2c1CCCC2	-3.0	195.4	-4.2
COc1ccc(/C=C(/C(=O)c2ccc(Cl)cc2Cl)n2cncn2)cc1	95.3*	566.9	-0.1
CCCCOc1ccc(C(=O)CCN2CCCCC2)cc1	97.5*	227.8	-4.1
C=CCC[C@H](Cc1ccc(F)cc1)C(=O)OC[C@H](C)NC(=O)[C@@H](CC=C)CC(=O)N[C@H](CO)Cc1ccccc1	-9.5	61.0*	3.3
CCC(=O)N1CCN=C1SCc1cc(C)ccc1C	?	355.9	0.5
CCOc1cc(/C=C2\SC(=S)N(NC(=O)c3cccnc3)C2=O)ccc1O	98.9*	160.2	-0.3
CCC(C(=O)OC)n1cnc2c(nnn2-c2ccc(F)cc2)c1=O (stereo not drawn)	0.6	293.0	-0.7
COC(=O)Cc1c(C)nc(SCc2ccccc2)[nH]c1=O	-5.7	202.0	1.5
Cc1ccc(CN2C(=O)COc3cc(NS(C)(=O)=O)ccc32)cc1	/	/	0.5
COc1cccc(CN2CC(C(=O)NCCn3cccn3)CCC2=O)c1 (stereo not drawn)	-5.0	355.2	1.7
CSCCCc1cn([C@@H](CO)C(=O)NCCCCCCCCCCC(=O)N2CCNCC2)nn1	9.1	482.9	-1.0
O=C(CSc1n[nH]c(-c2ccco2)n1)Nc1sc2c(c1C(=O)Nc1ccccc1)CCCC2	97.9*	237.4	-3.1
Cc1ccccc1CSCCNS(C)(=O)=O	29.8	431.1	0.6
Cc1cc(-c2ccccc2)nc(SCC(=O)N2CCCC2)n1	2.3	84.4	-4.7
c1ccc(-c2nc3cnccn3c2Nc2ccc3c(c2)OCCO3)cc1	/	263.7	2.1
COc1ccccc1NC(=O)NC(=O)c1ccccc1	0.1	222.7	-4.5
COc1cc(-c2nc3ccc(C)cn3c2Nc2ccc3c(c2)OCCO3)ccc1O	91.1*	220.9	7.7
CC1(C)Nc2ccc(O)cc2-c2c1ssc2=S	99.0*	559.5	-1.2

Compound activity from PubChem BioAssay.
